Laboratory results published in ChEMBL document CHEMBL4480410, “Targeting the MKK7-JNK (Mitogen-Activated Protein Kinase Kinase 7-c-Jun N-Terminal Kinase) Pathway with Covalent Inhibitors” (J Med Chem, 2019).
≈ marks a conversion by molar mass, not a printed value. Calls of active or inactive are those of the source. The calls are words filed in the database; no cut-off is given here.

Assays:
[1] = Kinetic solubility of the compound in Hepes buffer at pH 7.4 after 90 mins; type: physicochemical; conditions: read-out: Kinetic_solubility
In short: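 Compound diluted from 10 mM DMSO stock to 500 µM final in 50 mM Hepes, pH 7.4, shaken 90 min at room temperature. Filtered through 0.2 µm PVDF, then OD scanned 250–500 nm in 10 nm steps. Solubility taken from AUC, normalized to a dilution in acetonitrile.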

[2] = Stability in human plasma assessed as compound remaining at 5 uM after 1 hr by LC/MS analysis; type: ADME, cell-free; conditions: read-out: Stability
In short: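 Compound at 5 µM incubated 1 h at 37 °C in human or mouse plasma; percentage remaining quantified by LC/MS.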

[3] = Protein binding in human plasma at 5 uM after 6 hrs by LC/MS analysis; type: ADME, cell-free; conditions: read-out: PPB (converted)
In short: (§1)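 Equilibrium dialysis of plasma with compound at 5 µM, 6 h at 37 °C; final compound concentrations determined by LC/MS to give percent bound.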

[4] = Permeability of the compound assessed as drug flux at 500 uM after 16 hrs by PAMPA; type: ADME
In short: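 10 mM DMSO stock diluted to 500 µM final in 50 mM Hepes pH 7.4 on membrane coated with 10% dioleoylphosphatidylcholine, 0.5% cholesterol in dodecane; 16 h room temperature, wet chamber.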

[5] = Apparent permeability across basolateral to apical side in human Caco2 cells at 5 uM after 2 hrs by transwell membrane based assay; type: ADME, cell-based, Caco-2; conditions: caco-2, 2 h, 5 µM
In short: (§2)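 10 mM DMSO stock diluted to 5 µM final in HBSS pH 7.4; 2 h at 37 °C, 5% CO2 on Caco-2 monolayers grown 21 days on transwell membranes.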

[6] = biological target: T1, Dual specificity mitogen-activated protein kinase kinase 7 (Homo sapiens) (UniProt O14733); assay: Covalent binding affinity to MKK7 (unknown origin) assessed as formation of covalent bond with Cys218 residues by MS/MS analysis
T1 sequence (whole entry): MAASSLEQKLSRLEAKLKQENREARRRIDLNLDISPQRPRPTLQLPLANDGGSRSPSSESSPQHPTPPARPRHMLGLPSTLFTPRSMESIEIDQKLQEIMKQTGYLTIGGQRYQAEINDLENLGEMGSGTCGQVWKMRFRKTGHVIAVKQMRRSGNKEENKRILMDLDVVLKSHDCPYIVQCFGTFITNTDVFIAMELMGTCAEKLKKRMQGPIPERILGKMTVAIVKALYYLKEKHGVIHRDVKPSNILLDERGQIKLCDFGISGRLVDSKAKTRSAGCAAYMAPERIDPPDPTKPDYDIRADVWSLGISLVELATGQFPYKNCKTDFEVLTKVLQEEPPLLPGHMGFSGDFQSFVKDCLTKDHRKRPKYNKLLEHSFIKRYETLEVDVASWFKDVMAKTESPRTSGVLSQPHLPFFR
In short: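 Protein at 1 mg/mL incubated with 2-fold molar excess of compound, 30 min on ice, then denatured and run on 15% SDS gel. Band excised, reduced with 50 mM DTT (1 h, 37 °C), alkylated with 55 mM iodoacetamide (1 h, 20 °C), digested with 0.1 mg/mL trypsin 20 h at 30 °C, acidified with TFA. Analysed by ion-trap MS/MS.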

[7] = Protein binding in mouse plasma at 5 uM after 6 hrs by LC/MS analysis; type: ADME, cell-free; conditions: read-out: PPB (converted); in short: as §1
[8] = Apparent permeability across basolateral to apical side in MDCK2-MDR1 cells at 10 uM after 2 hrs by transwell membrane based assay; type: ADME, cell-based, Canis lupus familiaris; conditions: dog, MDCK-MDR1
In short: (§3)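 Compound at 10 µM in HBSS added to apical or basolateral side of MDCKII-MDR1 monolayer, 2 h at 37 °C. Both sides quantified by LC-MS/MS; Papp A–B or B–A from receiver concentration and volume, time, membrane area and initial donor concentration.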

[9] = Apparent permeability across apical to basolateral side in human Caco2 cells at 5 uM after 2 hrs by transwell membrane based assay; type: ADME, cell-based; conditions: Caco-2; in short: as §2
[10] = Apparent permeability across apical to basolateral side in MDCK2-MDR1 cells at 10 uM after 2 hrs by transwell membrane based assay; type: ADME, cell-based, Canis lupus familiaris; conditions: dog, MDCK-MDR1; in short: as §3
[11] = Inhibition of N-terminal His-tagged MKK7 beta1 S273D/T275D double mutant (unknown origin) expressed in insect cells using JNK1 K55M mutant as substrate by ADP-Glo assay; set-up: species or system Homo sapiens
In short: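 ADP-Glo luminescence run per supplier protocol. Kinase: MKK7 beta1 (aa 1-462, TEV-cleavable N-terminal His6 tag, S273D/T275D) expressed in Sf9 insect cells, used at 20 nM. Substrate: JNK1 K55M at 5 µM. Compound dispensed acoustically; read on plate reader.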

[12] = biological target: Epidermal growth factor receptor (Homo sapiens, UniProt P00533, L858R/T790M); assay: Inhibition of EGFR L858R/T790M double mutant (unknown origin) by HTRF assay
[13] = biological target: Epidermal growth factor receptor (Homo sapiens, UniProt P00533); assay: Inhibition of wild type EGFR (unknown origin) by HTRF assay
[14] = biological target: T2, Dual specificity mitogen-activated protein kinase kinase 7 (Mus musculus) (UniProt Q8CE90); assay: Inhibition of MKK7 in mouse DRG cells assessed as reduction in cJUN phosphorylation at 1 uM after 2 hrs by Western blot analysis; type: cell-based
T2 sequence (whole entry): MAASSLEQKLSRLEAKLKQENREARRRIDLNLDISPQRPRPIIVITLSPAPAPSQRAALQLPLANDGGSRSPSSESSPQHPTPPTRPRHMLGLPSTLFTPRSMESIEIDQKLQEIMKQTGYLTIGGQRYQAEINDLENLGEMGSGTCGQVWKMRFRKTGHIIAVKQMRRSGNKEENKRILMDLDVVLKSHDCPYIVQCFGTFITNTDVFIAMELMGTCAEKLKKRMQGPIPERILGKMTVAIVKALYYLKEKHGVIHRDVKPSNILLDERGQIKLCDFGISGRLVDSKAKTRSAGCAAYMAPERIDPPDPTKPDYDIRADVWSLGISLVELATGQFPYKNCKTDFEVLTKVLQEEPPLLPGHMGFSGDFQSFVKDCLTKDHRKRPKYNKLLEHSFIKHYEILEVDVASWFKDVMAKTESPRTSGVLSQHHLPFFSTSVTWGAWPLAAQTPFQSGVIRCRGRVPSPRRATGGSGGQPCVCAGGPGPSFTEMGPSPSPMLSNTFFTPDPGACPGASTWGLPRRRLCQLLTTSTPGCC
In short: (§4)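 Dissociated DRG neurons plated on laminin for 3 h, medium replaced, compound added for a further 2 h. Neurons lysed in RIPA buffer with phosphatase inhibitors. Western blots probed for phospho-cJun, cJun, phospho-JNK and JNK.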

[15] = biological target: T2, Dual specificity mitogen-activated protein kinase kinase 7 (Mus musculus); assay: Inhibition of MKK7 in mouse DRG cells assessed as reduction in JNK phosphorylation at 1 uM after 2 hrs by Western blot analysis; type: cell-based; in short: as §4

Epidermal growth factor receptor (Homo sapiens, UniProt P00533, L858R/T790M), sequence (P00533 25-1210 T790M/L858R limits assumed): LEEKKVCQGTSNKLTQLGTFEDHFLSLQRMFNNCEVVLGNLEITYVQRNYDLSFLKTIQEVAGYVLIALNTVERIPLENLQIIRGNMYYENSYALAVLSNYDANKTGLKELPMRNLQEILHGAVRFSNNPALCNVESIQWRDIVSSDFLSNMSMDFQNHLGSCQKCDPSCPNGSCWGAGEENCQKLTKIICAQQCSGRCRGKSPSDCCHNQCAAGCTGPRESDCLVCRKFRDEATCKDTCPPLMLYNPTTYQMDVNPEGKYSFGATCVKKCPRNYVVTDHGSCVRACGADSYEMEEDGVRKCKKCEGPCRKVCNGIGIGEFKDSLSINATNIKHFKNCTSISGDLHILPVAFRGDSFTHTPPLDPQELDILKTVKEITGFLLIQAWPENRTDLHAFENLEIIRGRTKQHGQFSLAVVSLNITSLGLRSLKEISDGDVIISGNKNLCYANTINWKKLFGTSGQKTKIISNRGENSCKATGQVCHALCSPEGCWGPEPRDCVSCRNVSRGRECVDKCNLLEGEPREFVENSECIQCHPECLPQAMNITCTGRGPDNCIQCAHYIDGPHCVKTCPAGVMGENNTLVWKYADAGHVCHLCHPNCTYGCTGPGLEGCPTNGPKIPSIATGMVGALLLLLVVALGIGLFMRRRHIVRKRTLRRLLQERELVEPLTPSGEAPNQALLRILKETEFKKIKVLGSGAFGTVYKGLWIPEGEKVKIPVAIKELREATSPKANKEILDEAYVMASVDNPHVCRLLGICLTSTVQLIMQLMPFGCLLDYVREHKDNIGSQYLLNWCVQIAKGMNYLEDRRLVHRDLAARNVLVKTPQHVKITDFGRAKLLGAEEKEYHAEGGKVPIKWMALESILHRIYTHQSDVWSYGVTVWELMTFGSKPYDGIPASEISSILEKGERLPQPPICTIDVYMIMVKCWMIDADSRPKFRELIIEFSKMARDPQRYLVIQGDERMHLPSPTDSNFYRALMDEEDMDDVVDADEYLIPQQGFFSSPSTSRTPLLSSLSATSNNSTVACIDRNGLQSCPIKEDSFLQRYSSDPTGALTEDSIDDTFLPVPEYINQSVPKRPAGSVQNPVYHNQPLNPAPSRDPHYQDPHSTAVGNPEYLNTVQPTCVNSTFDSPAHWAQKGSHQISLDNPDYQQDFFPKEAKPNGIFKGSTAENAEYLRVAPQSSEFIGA
Epidermal growth factor receptor (Homo sapiens, UniProt P00533), sequence (P00533 whole entry): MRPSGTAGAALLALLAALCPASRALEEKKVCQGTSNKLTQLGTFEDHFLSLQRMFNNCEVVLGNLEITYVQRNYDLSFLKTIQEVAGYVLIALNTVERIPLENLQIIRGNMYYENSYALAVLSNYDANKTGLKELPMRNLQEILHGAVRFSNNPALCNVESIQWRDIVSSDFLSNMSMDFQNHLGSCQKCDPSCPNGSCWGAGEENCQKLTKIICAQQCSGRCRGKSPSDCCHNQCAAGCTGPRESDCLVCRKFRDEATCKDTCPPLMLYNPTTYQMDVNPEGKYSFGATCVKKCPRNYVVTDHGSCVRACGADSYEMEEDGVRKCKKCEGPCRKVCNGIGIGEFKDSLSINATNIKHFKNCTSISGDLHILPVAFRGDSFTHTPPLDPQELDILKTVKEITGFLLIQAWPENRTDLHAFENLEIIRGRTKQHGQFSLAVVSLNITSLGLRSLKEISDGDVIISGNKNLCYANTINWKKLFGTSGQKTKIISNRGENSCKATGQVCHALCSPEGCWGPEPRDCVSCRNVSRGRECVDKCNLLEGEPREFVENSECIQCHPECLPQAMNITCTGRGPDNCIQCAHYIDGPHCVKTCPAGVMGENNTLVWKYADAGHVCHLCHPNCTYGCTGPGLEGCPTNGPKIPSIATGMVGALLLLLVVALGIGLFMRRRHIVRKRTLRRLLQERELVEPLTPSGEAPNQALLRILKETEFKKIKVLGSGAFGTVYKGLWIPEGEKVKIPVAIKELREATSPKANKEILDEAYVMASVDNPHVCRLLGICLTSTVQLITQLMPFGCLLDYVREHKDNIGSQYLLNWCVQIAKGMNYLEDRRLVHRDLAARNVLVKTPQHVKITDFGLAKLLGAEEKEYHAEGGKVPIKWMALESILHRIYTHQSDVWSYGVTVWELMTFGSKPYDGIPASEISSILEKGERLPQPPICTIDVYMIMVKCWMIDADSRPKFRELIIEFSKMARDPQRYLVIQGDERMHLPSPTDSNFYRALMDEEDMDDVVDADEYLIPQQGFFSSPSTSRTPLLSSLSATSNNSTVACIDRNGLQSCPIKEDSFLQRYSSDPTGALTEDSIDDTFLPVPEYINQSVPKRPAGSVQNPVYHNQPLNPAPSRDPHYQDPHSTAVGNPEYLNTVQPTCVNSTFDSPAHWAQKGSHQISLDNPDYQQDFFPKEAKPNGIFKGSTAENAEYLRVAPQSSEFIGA

SMILES | Activity [6] | IC50 [11] | IC50 [12] | IC50 [13] | further results
C=CC(=O)N1CCC[C@@H](n2nc(-c3ccc(Oc4ccccc4)cc3)c3c(N)ncnc32)C1 [IBRUTINIB] | Active | 0.078 µM |  |  | solubility kinetic at 1.5 h [1]: 36 µM (≈ 15.9 µg/mL); remaining at 1 h, 5 µM [2]: 79.7%; fraction unbound at 6 h, 5 µM [3]: 0.024; permeability [4]: 38%; Papp [5]: 9 nm/s; fraction unbound at 6 h, 5 µM [7]: 0.011; Papp B→A at 2 h, 10 µM [8]: 30 nm/s; Papp A→B at 2 h, 5 µM [9]: 400 nm/s; Papp A→B at 2 h, 10 µM [10]: 220 nm/s
C#Cc1nn([C@@H]2CCCN(C(=O)C=C)C2)c2ncnc(N)c12 | Active | 0.04 µM |  |  | 
C=CC(=O)N1CCC[C@@H](n2nc(-c3cn(Cc4nc5ccc(Cl)cn5c4Br)nn3)c3c(N)ncnc32)C1 |  | 0.669 µM | 0.104 µM | 0.085 µM | 
CCC(=O)N1CCC[C@@H](n2nc(-c3cn(-c4ccc(C(C)=O)cc4)nn3)c3c(N)ncnc32)C1 |  | > 10 µM | 0.677 µM | 0.649 µM | inhibition [14]: inactive; inhibition [15]: inactive
C=CC(=O)N1CCC[C@@H](n2nc(-c3cn(-c4cc(C(F)(F)F)cnc4C#N)nn3)c3c(N)ncnc32)C1 |  | 0.788 µM | 0.028 µM | 0.006 µM | 
C=CC(=O)N1CCC[C@@H](n2nc(-c3cn(C)c4ccccc34)c3c(N)ncnc32)C1 |  | 0.302 µM |  |  | 
